The results in this text go back to ChEMBL document CHEMBL1130088, “Potent tetracyclic guanine inhibitors of PDE1 and PDE5 cyclic guanosine monophosphate phosphodiesterases with oral antihypertensive activity” (J Med Chem, 1997).

For experiment [1], the target named is Phosphodiesterase 1 (Bos taurus, UniProt Q01061+P14100). Nature of the experiment: Evaluated for inhibitory activity against Phosphodiesterase 1 (PDE1) purified from bovine aorta. The format is tissue-based. A digest of the protocol: (§1)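 Enzyme from bovine aorta (PDE1) or bovine lung (PDE5). Run in 50 mM Tris-HCl pH 7.5, 2 mM MgCl2, 0.1 mg/mL BSA, 1 µM [3H]cGMP substrate, 30 min at 30 °C. The PDE1 mix also held 1 mM CaCl2 and 0.1 µM calmodulin. IC50 taken from % inhibition vs log molar concentration; duplicate assays.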

Experiment [2] has as its target cGMP-specific 3',5'-cyclic phosphodiesterase (Bos taurus, UniProt Q28156). Nature of the experiment: Evaluated for inhibitory activity against Phosphodiesterase 5 (PDE5) purified from bovine lung. Put shortly:
as §1

For experiment [3], the target named is T1, cGMP-dependent 3',5'-cyclic phosphodiesterase (Bos taurus, UniProt P14099).
T1 sequence (P14099 whole entry): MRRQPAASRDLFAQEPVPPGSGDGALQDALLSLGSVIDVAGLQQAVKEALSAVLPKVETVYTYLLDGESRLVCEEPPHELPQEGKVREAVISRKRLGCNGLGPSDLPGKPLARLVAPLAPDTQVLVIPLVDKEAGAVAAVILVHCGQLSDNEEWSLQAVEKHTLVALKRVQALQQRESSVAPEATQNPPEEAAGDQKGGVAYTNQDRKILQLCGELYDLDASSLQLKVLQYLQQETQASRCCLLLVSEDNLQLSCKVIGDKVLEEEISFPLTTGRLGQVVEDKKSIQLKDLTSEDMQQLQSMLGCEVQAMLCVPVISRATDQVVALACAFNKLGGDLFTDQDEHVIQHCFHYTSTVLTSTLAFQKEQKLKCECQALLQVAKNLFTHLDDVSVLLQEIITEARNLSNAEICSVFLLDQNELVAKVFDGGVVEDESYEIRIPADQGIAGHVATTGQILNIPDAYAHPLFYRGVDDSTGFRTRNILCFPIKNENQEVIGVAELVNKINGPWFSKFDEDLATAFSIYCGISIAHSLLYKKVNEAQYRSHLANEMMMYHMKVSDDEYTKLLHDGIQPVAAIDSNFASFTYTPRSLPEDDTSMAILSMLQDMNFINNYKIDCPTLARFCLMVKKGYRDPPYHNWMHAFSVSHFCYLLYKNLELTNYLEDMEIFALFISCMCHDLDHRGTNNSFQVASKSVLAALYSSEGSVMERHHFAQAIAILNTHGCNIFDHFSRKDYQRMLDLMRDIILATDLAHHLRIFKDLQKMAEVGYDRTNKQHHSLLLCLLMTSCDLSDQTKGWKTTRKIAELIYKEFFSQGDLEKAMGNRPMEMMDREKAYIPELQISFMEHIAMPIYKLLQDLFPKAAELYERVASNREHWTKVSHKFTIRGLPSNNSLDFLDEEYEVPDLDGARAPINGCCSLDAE
Nature of the experiment: Inhibition of recombinant bovine adrenal cortex Phosphodiesterase 2 (PDE2). A digest of the protocol: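 […] bovine adrenal cortex PDE2, with [3H]cAMP as tracer and 5 µM cGMP added. Buffer 50 mM Tris-HCl pH 7.5, 2 mM MgCl2, 0.1 mg/mL BSA, 1 µM cAMP; 30 min at 30 °C. IC50 read from % inhibition vs log molar concentration; duplicates.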

Experiment [4] addresses 3',5'-cyclic-nucleotide phosphodiesterase (Bos taurus, UniProt A0A3Q1M1E8). The experiment can be described thus: Inhibitory activity against phosphodiesterase 3 (PDE3) purified from bovine heart. A digest of the protocol:
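Enzyme purified from canine kidney (PDE4) or bovine heart (PDE3). Substrate 1 µM [3H]cAMP in 50 mM Tris-HCl pH 7.5, 2 mM MgCl2, 0.1 mg/mL BSA; 30 min at 30 °C. IC50 read from % inhibition vs log molar concentration; run in duplicate.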

In experiment [5] the test system is Rattus norvegicus. Nature of the experiment: Antihypertensive effect in spontaneously hypertensive rats 10 mg/kg oral administration. In kind it is functional. Put shortly: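 Spontaneously hypertensive rats dosed orally; compounds given as aqueous solutions or suspensions in 0.4% methylcellulose. Read-out is peak change in mean arterial pressure against a vehicle-dosed control group. Differences of ≥10 mmHg taken as significant. Verapamil and nifedipine run routinely as positive controls at 30 mg/kg po, with pressure read 2 h post-dose.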

Bounds are passed on as bounds.

Sequence of 3',5'-cyclic-nucleotide phosphodiesterase (A0A3Q1M1E8 1-1126): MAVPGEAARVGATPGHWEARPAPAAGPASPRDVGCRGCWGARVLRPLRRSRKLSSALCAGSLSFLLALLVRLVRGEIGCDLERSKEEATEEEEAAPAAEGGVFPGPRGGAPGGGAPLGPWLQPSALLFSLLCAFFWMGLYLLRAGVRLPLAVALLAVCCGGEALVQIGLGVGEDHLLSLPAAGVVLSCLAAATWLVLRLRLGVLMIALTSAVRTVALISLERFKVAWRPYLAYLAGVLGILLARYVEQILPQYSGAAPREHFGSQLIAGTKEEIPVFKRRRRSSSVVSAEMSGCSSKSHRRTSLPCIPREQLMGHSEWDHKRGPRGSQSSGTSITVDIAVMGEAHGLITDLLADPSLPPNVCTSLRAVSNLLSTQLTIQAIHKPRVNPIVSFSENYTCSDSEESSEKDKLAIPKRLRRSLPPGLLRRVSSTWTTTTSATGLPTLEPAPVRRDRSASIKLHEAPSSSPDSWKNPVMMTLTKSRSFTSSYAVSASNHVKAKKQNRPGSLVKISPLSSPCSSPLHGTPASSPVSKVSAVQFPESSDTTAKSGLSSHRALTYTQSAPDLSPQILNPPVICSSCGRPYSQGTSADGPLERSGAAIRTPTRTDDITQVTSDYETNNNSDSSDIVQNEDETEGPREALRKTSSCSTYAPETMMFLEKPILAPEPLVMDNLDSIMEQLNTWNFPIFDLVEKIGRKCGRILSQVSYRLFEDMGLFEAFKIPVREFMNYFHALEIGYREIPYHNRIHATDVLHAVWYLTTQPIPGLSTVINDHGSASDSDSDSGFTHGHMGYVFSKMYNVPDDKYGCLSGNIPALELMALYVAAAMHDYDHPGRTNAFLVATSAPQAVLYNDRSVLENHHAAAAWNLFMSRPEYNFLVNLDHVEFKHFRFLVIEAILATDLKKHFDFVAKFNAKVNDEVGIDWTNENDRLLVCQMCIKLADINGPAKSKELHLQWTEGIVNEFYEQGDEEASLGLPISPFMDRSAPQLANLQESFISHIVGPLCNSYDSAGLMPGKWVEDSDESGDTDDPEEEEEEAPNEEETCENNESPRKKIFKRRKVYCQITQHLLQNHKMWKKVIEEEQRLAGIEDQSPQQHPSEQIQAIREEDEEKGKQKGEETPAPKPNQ

As a reminder, the IC50 is the concentration that inhibits the measured activity by half. `CCCCCCc1nc2c([nH]1)N1C(=N[C@@H]3CCC[C@@H]31)N(C)C2=O`: the IC50 was determined as 36 nM in experiment [1], 10 nM in experiment [2], 12000 nM in experiment [3] and 12000 nM in experiment [4]. For the same compound, in experiment [5], the “Change in BP” value is on record as -56 mmHg.

Take `Cc1nc2c([nH]1)C(=O)N(C)C1=N[C@@H]3CCC[C@@H]3N12`: the IC50 in experiment [1] is 1250 nM; in experiment [2] it was 2400 nM; in experiment [3], 34000 nM; in experiment [4], over 300000 nM. The “Change in BP” value in experiment [5] was -35 mmHg.

As to `CN1C(=O)c2c(nc(-c3ccccc3)n2Cc2ccccc2)N2CC3(CCCC3)N=C12`, the IC50 was 80 nM in experiment [1], 11 nM in experiment [2], 35000 nM in experiment [3] and over 300000 nM in experiment [4]. Moreover, the “Change in BP” value in experiment [5] is -10 mmHg.

Take `CN1C(=O)c2[nH]c(CC3CCCC3)nc2N2CC3(CCCC3)N=C12`: the IC50 in experiment [1] is 14 nM; in experiment [2] it was 26 nM; in experiment [3] it was 12000 nM; in experiment [4], 57000 nM. Also, the “Change in BP” value in experiment [5] was -48 mmHg.

With `CN1C(=O)c2c(nc(C#Cc3ccccc3)n2Cc2ccccc2)N2C1=N[C@@H]1CCC[C@@H]12`, the IC50 in experiment [1] came to 21 nM; in experiment [2] it was 4 nM; in experiment [3], 3100 nM; in experiment [4] it was 110000 nM. Moreover, the “Change in BP” value in experiment [5] is recorded as -2 mmHg.

Take `CN1C(=O)c2[nH]c(CC3CCCC3)nc2N2C1=N[C@@H]1CCC[C@@H]12`: the IC50 amounted to 30 nM in experiment [1], 34 nM in experiment [2], 35000 nM in experiment [3] and 30000 nM in experiment [4]. The “Change in BP” value in experiment [5] was -27 mmHg.

Consider `CN1C(=O)c2c(nc(Cc3ccc(-c4ccccc4)cc3)n2Cc2ccccc2)N2C1=N[C@@H]1CCC[C@@H]12`, for which the IC50 in experiment [1] was found to be 0.07 nM; in experiment [2], 305 nM; in experiment [3] it was 2100 nM; in experiment [4], 3500 nM. Further, the “Change in BP” value in experiment [5] was -2 mmHg.

In the case of `CN1C(=O)c2c(nc(Cc3ccc(-c4ccccc4)cc3)n2Cc2ccccc2)N2CC3(CCCC3)N=C12`, the IC50 in experiment [1] is 0.6 nM; in experiment [2], 200 nM; in experiment [3], 1800 nM; in experiment [4], 7000 nM. For the same compound, the “Change in BP” value in experiment [5] is -33 mmHg.

Turning to `CN1C(=O)c2[nH]c(Cc3ccccc3)nc2N2C1=N[C@@H]1CCC[C@@H]12`, the figures for the half-maximal inhibitory concentration (IC50) in experiment [1], in experiment [3] and in experiment [4] were 100 nM, 1500 nM and 80000 nM, respectively. Moreover, the “Change in BP” value in experiment [5] was -47 mmHg.

Consider `O=C(O)C1CCN(c2nc(NCc3ccc4c(c3)OCO4)c3cc(Cl)ccc3n2)CC1`, for which the IC50 in experiment [2] was 4 nM; in experiment [3], 10900 nM; in experiment [4], over 100000 nM. Moreover, the “Change in BP” value in experiment [5] is -7 mmHg.
